Legend:
Mus musculus [1] = test: Toxicity in male CDF1 mouse allografted with mouse P388 cells assessed as animal survival at 12.5 mg/kg, ip administered daily for 9 days as Klucel suspension starting 24 hrs after tumor inoculation; type: organism-based; set-up: dose 12.5 mg/kg, route intraperitoneal; conditions: in vivo
Summary of the method: (§1)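 P-388 leukemia ascitic fluid inoculated ip. Compound given ip as a suspension in Klucel (hydroxypropylcellulose), once daily for nine doses beginning 24 h post-inoculation. Acute toxicity assessed as toxicity-day survivors per group. Survival was followed up to 30 days, with 30-day survival counted as "cure". Follows NCI screening protocols.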

P388 [2] = test: Antitumor activity against mouse P388 cells allografted in male CDF1 mouse assessed as change in body weight at 12.5 mg/kg, ip administered daily for 9 days as Klucel suspension starting 24 hrs after tumor inoculation; type: functional; conditions: route intraperitoneal
Summary of the method: (§2)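 Ascitic fluid carrying P388 cells was inoculated ip. Compound was given ip in nine daily doses, starting 24 h after inoculation, in Klucel (hydroxypropylcellulose) suspension or in saline with Tween-80. Body-weight difference (treated minus control) was recorded on day 5. Survival was scored as %T/C of median survival time, and 30-day survival counted as cure.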

L1210 [3] = test: Antileukemic activity against mouse L1210 cells allografted in female BDF1 mouse assessed as change in body weight at 12.5 mg/kg, ip administered daily for 9 days as Klucel suspension starting 24 hrs after tumor inoculation; type: functional; conditions: route intraperitoneal
Summary of the method: (§3)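 Ascitic fluid carrying L1210 cells was inoculated ip. Compound was given ip as a Klucel (hydroxypropylcellulose) suspension in nine daily doses, starting 24 h after inoculation. Body-weight difference (treated minus control) was recorded on day 5. Survival was scored as %T/C of mean survival time.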

L1210 [4] = test: Antileukemic activity against mouse L1210 cells allografted in female BDF1 mouse assessed as change in body weight at 50 mg/kg, ip administered daily for 9 days as Klucel suspension starting 24 hrs after tumor inoculation; type: functional; conditions: route intraperitoneal; summary of the method: as §3
P388 [5] = test: Antitumor activity against mouse P388 cells allografted in male CDF1 mouse assessed as disease cures by measuring 30-days host survival at 50 mg/kg, ip administered daily for 9 days as Klucel suspension starting 24 hrs after tumor inoculation relative to control; type: functional; conditions: route intraperitoneal
Summary of the method: (§4)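 P388 leukemia given as an ascitic fluid cell inoculum, ip, to mice of the strain and sex in each line. Nine daily ip doses were given in a Klucel (hydroxypropylcellulose) suspension, starting 24 h after inoculation. Read-out is median survival time as %T/C, with >125 taken as significant; a "cure" means 30-day survival.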

L1210 [6] = test: Antileukemic activity against mouse L1210 cells allografted in male CDF1 mouse assessed as change in body weight at 200 mg/kg, ip administered daily for 9 days as Klucel suspension starting 24 hrs after tumor inoculation; type: functional; conditions: route intraperitoneal; summary of the method: as §3
Mus musculus [7] = test: Toxicity in male CDF1 mouse allografted with mouse P388 cells assessed as animal survival at 50 mg/kg, ip administered daily for 9 days as Klucel suspension starting 24 hrs after tumor inoculation; type: organism-based; set-up: dose 50 mg/kg, route intraperitoneal; conditions: in vivo; summary of the method: as §1
P388 [8] = test: Antitumor activity against mouse P388 cells allografted in male CDF1 mouse assessed as change in body weight at 100 mg/kg, ip administered daily for 9 days as Klucel suspension starting 24 hrs after tumor inoculation; type: functional; conditions: route intraperitoneal; summary of the method: as §2
L1210 [9] = test: Antileukemic activity against mouse L1210 cells allografted in male CDF1 mouse assessed as host mean survival time at 200 mg/kg, ip administered daily for 9 days as Klucel suspension starting 24 hrs after tumor inoculation relative to control; type: functional; conditions: route intraperitoneal
Summary of the method: (§5)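 L1210 leukemia given as an ascitic fluid cell inoculum, ip, to mice of the strain and sex in each line. Test material was given ip for nine daily doses starting 24 h after inoculation, in a Klucel (hydroxypropylcellulose) suspension. Read-out is mean survival time as %T/C versus controls, with >125 taken as significant.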

Mus musculus [10] = test: Toxicity in female BDF1 mouse allografted with mouse L1210 cells assessed as animal survival at 50 mg/kg, ip administered daily for 9 days as Klucel suspension starting 24 hrs after tumor inoculation measured on fifth day; type: organism-based; set-up: dose 50 mg/kg, route intraperitoneal; conditions: in vivo
Summary of the method: (§6)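 L1210 leukemia passaged as ascitic fluid and inoculated ip. Test agent given ip as a Klucel (hydroxypropylcellulose) suspension, nine daily doses starting 24 h after tumor inoculation. Acute toxicity read as toxicity-day survivors per group (out of 6), recorded on day 5. Animal weight difference T − C was also recorded. Follows NCI screening protocols.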

Mus musculus [11] = test: Toxicity in female BDF1 mouse allografted with mouse L1210 cells assessed as animal survival at 12.5 mg/kg, ip administered daily for 9 days as Klucel suspension starting 24 hrs after tumor inoculation measured on fifth day; type: organism-based; set-up: dose 12.5 mg/kg, route intraperitoneal; conditions: in vivo
Summary of the method: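 Female BDF1 mice bearing ip ascitic L1210 inoculum got nine daily ip doses in a Klucel suspension, starting 24 h after tumor inoculation. Toxicity was scored as toxicity-day survivors out of the group, recorded on the fifth day. Animal weight difference (T − C) was also tabulated.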

P388 [12] = test: Antitumor activity against mouse P388 cells allografted in male CDF1 mouse assessed as disease cures by measuring 30-days host survival at 12.5 mg/kg, ip administered daily for 9 days as Klucel suspension starting 24 hrs after tumor inoculation relative to control; type: functional; conditions: route intraperitoneal; summary of the method: as §4
L1210 [13] = test: Antileukemic activity against mouse L1210 cells allografted in female BDF1 mouse assessed as host mean survival time at 25 mg/kg, ip administered daily for 9 days as Klucel suspension starting 24 hrs after tumor inoculation relative to control; type: functional; conditions: route intraperitoneal; summary of the method: as §5
L1210 [14] = test: Antileukemic activity against mouse L1210 cells allografted in female BDF1 mouse assessed as change in body weight at 25 mg/kg, ip administered daily for 9 days as Klucel suspension starting 24 hrs after tumor inoculation; type: functional; conditions: route intraperitoneal; summary of the method: as §3
Mus musculus [15] = test: Toxicity in male CDF1 mouse allografted with mouse P388 cells assessed as animal survival at 25 mg/kg, ip administered daily for 9 days as Klucel suspension starting 24 hrs after tumor inoculation; type: organism-based; set-up: dose 25 mg/kg, route intraperitoneal; conditions: in vivo; summary of the method: as §1
Mus musculus [16] = test: Toxicity in male CDF1 mouse allografted with mouse L1210 cells assessed as animal survival at 100 mg/kg, ip administered daily for 9 days as Klucel suspension starting 24 hrs after tumor inoculation measured on fifth day; type: organism-based; set-up: dose 100 mg/kg, route intraperitoneal; conditions: in vivo; summary of the method: as §6
L1210 [17] = test: Antileukemic activity against mouse L1210 cells allografted in female BDF1 mouse assessed as host mean survival time at 12.5 mg/kg, ip administered daily for 9 days as Klucel suspension starting 24 hrs after tumor inoculation relative to control; type: functional; conditions: route intraperitoneal; summary of the method: as §5
L1210 [18] = test: Antileukemic activity against mouse L1210 cells allografted in female BDF1 mouse assessed as host mean survival time at 50 mg/kg, ip administered daily for 9 days as Klucel suspension starting 24 hrs after tumor inoculation relative to control; type: functional; conditions: route intraperitoneal; summary of the method: as §5
P388 [19] = test: Antitumor activity against mouse P388 cells allografted in male CDF1 mouse assessed as change in body weight at 25 mg/kg, ip administered daily for 9 days as Klucel suspension starting 24 hrs after tumor inoculation; type: functional; conditions: route intraperitoneal; summary of the method: as §2
Mus musculus [20] = test: Toxicity in male CDF1 mouse allografted with mouse L1210 cells assessed as animal survival at 200 mg/kg, ip administered daily for 9 days as Klucel suspension starting 24 hrs after tumor inoculation measured on fifth day; type: organism-based; set-up: dose 200 mg/kg, route intraperitoneal; conditions: in vivo; summary of the method: as §6
L1210 [21] = test: Antileukemic activity against mouse L1210 cells allografted in male CDF1 mouse assessed as host mean survival time at 100 mg/kg, ip administered daily for 9 days as Klucel suspension starting 24 hrs after tumor inoculation relative to control; type: functional; conditions: route intraperitoneal; summary of the method: as §5
Mus musculus [22] = test: Toxicity in female BDF1 mouse allografted with mouse L1210 cells assessed as animal survival at 25 mg/kg, ip administered daily for 9 days as Klucel suspension starting 24 hrs after tumor inoculation measured on fifth day; type: organism-based; set-up: dose 25 mg/kg, route intraperitoneal; conditions: in vivo; summary of the method: as §6
P388 [23] = test: Antitumor activity against mouse P388 cells allografted in male CDF1 mouse assessed as disease cures by measuring 30-days host survival at 100 mg/kg, ip administered daily for 9 days as Klucel suspension starting 24 hrs after tumor inoculation relative to control; type: functional; conditions: route intraperitoneal; summary of the method: as §4
P388 [24] = test: Antitumor activity against mouse P388 cells allografted in male CDF1 mouse assessed as change in body weight at 50 mg/kg, ip administered daily for 9 days as Klucel suspension starting 24 hrs after tumor inoculation; type: functional; conditions: route intraperitoneal; summary of the method: as §2
[25] = Cytotoxicity against human 9KB cells treated as ethanol solution; type: functional; conditions: read-out: ED50 (the source's name)
Summary of the method: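 Compound applied as an ethanol solution; activity read out as ED50 under the general screening protocol.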

L1210 [26] = test: Antileukemic activity against mouse L1210 cells allografted in male CDF1 mouse assessed as change in body weight at 100 mg/kg, ip administered daily for 9 days as Klucel suspension starting 24 hrs after tumor inoculation; type: functional; conditions: route intraperitoneal; summary of the method: as §3
P388 [27] = test: Antitumor activity against mouse P388 cells allografted in male CDF1 mouse assessed as disease cures by measuring 30-days host survival at 25 mg/kg, ip administered daily for 9 days as Klucel suspension starting 24 hrs after tumor inoculation relative to control; type: functional; conditions: route intraperitoneal; summary of the method: as §4

SMILES: CNC(=O)OCc1c(COC(=O)NC)c(-c2ccc(Cl)c(Cl)c2)n2c1CCC2
- Activity (Mus musculus [1]): Non-toxic
- Activity (P388 [2]): 1.6 g
- Activity (L1210 [3]): -1.5 g
- Activity (L1210 [4]): -3 g
- T/C (P388 [5]): 155%
- Activity (L1210 [6]): -4.8 g
- Activity (Mus musculus [7]): Non-toxic
- Activity (P388 [8]): -1.9 g
- T/C (L1210 [9]): 63%
- Activity (Mus musculus [10]): Non-toxic
- Activity (Mus musculus [11]): Non-toxic
- T/C (P388 [12]): 153%
- T/C (L1210 [13]): 109%
- Activity (L1210 [14]): -1.3 g
- Activity (Mus musculus [15]): Non-toxic
- Activity (Mus musculus [16]): Non-toxic
- T/C (L1210 [17]): 106%
- T/C (L1210 [18]): 124%
- Activity (P388 [19]): -0.4 g
- Activity (Mus musculus [20]): Non-toxic
- T/C (L1210 [21]): 74%
- Activity (Mus musculus [22]): Non-toxic
- T/C (P388 [23]): 188%
- Activity (P388 [24]): -2.5 g
- EC50 [25]: > 2.7 µg/mL
- Activity (L1210 [26]): -4.3 g
- T/C (P388 [27]): 160%

— ChEMBL document CHEMBL3244396, “Synthesis and antileukemic activity of 5-substituted 2,3-dihydro-6,7-bis(hydroxymethyl)-1H-pyrrolizine diesters” (J Med Chem, 1977)
